In ChEMBL document CHEMBL4339225, “Self-assembling Releasable Thiocolchicine-Diphenylbutenylaniline Conjugates” (ACS Med Chem Lett, 2019):

Key:
[1] = Drug level treated with 4-{3-[4-(1,2-Diphenyl-but-1-enyl)-phenylcarbamoyl]-propyldisulfanyl}-butyric acid 3-{2-acetoxy-5-[((S)-1,2,3-trimethoxy-10-methylsulfanyl-9-oxo-5,6,7,9-tetrahydro-benzo[a]heptalen-7-ylcarbamoyl)-methylcarbamoyloxymethyl]-phenyl}-propyl ester assessed as Celite-supported formulation of Pseudomonas cepacia lipase PS-mediated compound formation in presence of pH 7 phosphate buffer by reversed-phase HPLC; assay type: ADME
[2] = Drug level treated with 9-[4-(1,2-Diphenyl-but-1-enyl)-phenylcarbamoyl]-nonanoic acid 3-{2-acetoxy-5-[((S)-1,2,3-trimethoxy-10-methylsulfanyl-9-oxo-5,6,7,9-tetrahydro-benzo[a]heptalen-7-ylcarbamoyl)-methylcarbamoyloxymethyl]-phenyl}-propyl ester assessed as porcine pancreas lipase type 2-mediated compound formation in presence of pH 7 phosphate buffer by reversed-phase HPLC; assay type: ADME, Sus scrofa; details: pig
Procedure, shortened: (§1)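 Analytical-scale incubation was run overnight in 15:85 DMSO/phosphate buffer (20 mM, pH 7) with 1% n-BuOH and porcine pancreatic lipase. Starting-material hydrolysis and released products were quantified by reversed-phase HPLC.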

[3] = system: MCF7; assay: Antiproliferative activity against human MCF7 cells assessed as reduction in cell number incubated for 72 hrs; assay type: functional; details: MCF7, 72 h
[4] = system: HepG2; assay: Antiproliferative activity against human HepG2 cells assessed as reduction in cell number incubated for 72 hrs; assay type: functional; details: HepG2, 72 h
[5] = system: HeLa; assay: Antiproliferative activity against human HeLa cells assessed as reduction in cell number incubated for 72 hrs; assay type: functional
[6] = Drug metabolism assessed as Celite-supported formulation of Pseudomonas cepacia lipase PS-mediated 2-Amino-N-((S)-1,2,3-trimethoxy-10-methylsulfanyl-9-oxo-5,6,7,9-tetrahydro-benzo[a]heptalen-7-yl)-acetamide trifluoroacetic acid formation in presence of pH 7 phosphate buffer by reversed-phase HPLC; assay type: ADME
[7] = Self-assembling property assessed as polydispersity index by dynamic light scattering method; assay type: physicochemical
[8] = Self-assembling property assessed as hydrodynamic diameter by dynamic light scattering method; assay type: physicochemical
[9] = Stability assessed as Celite-supported formulation of Pseudomonas cepacia lipase PS-mediated drug hydrolysis in presence of pH 7 phosphate buffer by reversed-phase HPLC; assay type: ADME; details: read-out: Drug degradation
[10] = Colloidal stability of the compound in nanoparticle form in Ph 7 PBS at 0.5 mg/mL in presence of 10 to 100 mM KCl; assay type: physicochemical; details: buffer
Procedure, shortened: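 Nanoparticles were held at 0.5 mg/mL in PBS buffered to pH 7.4, with KCl at 0, 10, 25, 50 and 100 mM. Zeta potential and hydrodynamic diameter were recorded at each ionic strength.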

[11] = Colloidal stability of the compound in nanoparticle form at 0.5 mg/mL at acidic pH conditions; assay type: physicochemical
Procedure, shortened: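 Zeta potential was measured against pH at 0.5 mg/mL nanoparticle concentration and fixed ionic strength (1 mM KCl). pH was adjusted across 2–12 with 0.1 M NaOH or HCl. Hydrodynamic diameter was also followed over the same range.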

[12] = Drug metabolism assessed as Celite-supported formulation of Pseudomonas cepacia lipase PS-mediated 4-((4-(4-(1,2-diphenylbut-1-enyl)phenylamino)-4-oxobutyl)disulfanyl)butanoic acid formation in presence of pH 7 phosphate buffer by reversed-phase HPLC; assay type: ADME
[13] = Self-assembling property assessed as zeta potential by dynamic light scattering method; assay type: physicochemical
[14] = Stability assessed as porcine pancreas lipase type 2-mediated drug hydrolysis in presence of pH 7 phosphate buffer by reversed-phase HPLC; assay type: ADME, Sus scrofa; details: pig, porcine pancreas lipase type 2, pH 7; read-out: Drug degradation; procedure, shortened: as §1
[15] = Drug metabolism assessed as porcine pancreas lipase type 2-mediated 10-(4-(1,2-diphenylbut-1-enyl)phenylamino)-10-oxodecanoic acid formation in presence of pH 7 phosphate buffer by reversed-phase HPLC; assay type: ADME, Sus scrofa; details: pig; procedure, shortened: as §1

SMILES | GI50 [3] [µM] | GI50 [4] [µM] | GI50 [5] [µM] | Drug metabolism [6] | Activity_index [7] | Activity [8] [nm] | metabolised [9] [%] | Stability [10] | Stability [11] | Drug metabolism [12] | Activity [13] [mV] | metabolised [14] [%] | Drug metabolism [15] | Drug uptake [1] | Drug uptake [2]
COc1cc2c(c(OC)c1OC)-c1ccc(SC)c(=O)cc1[C@@H](NC(=O)CN)CC2 |  |  |  |  |  |  |  |  |  |  |  |  |  | Active | Active
CC/C(=C(\c1ccccc1)c1ccc(NC(=O)CCCSSCCCC(=O)OCCCc2cc(COC(=O)NCC(=O)N[C@H]3CCc4cc(OC)c(OC)c(OC)c4-c4ccc(SC)c(=O)cc43)ccc2OC(C)=O)cc1)c1ccccc1 | 0.71 | > 30 | 2.8 | Metabolite_Detected | 0.147 | 344 | 88 | Stable | Unstable | Metabolite_Detected | -46.47 |  |  |  | 
CC/C(=C(\c1ccccc1)c1ccc(NC(=O)CCCCCCCCC(=O)OCCCc2cc(COC(=O)NCC(=O)N[C@H]3CCc4cc(OC)c(OC)c(OC)c4-c4ccc(SC)c(=O)cc43)ccc2OC(C)=O)cc1)c1ccccc1 | 0.87 | > 30 | 4.2 |  | 0.17 | 412.9 |  | Stable | Unstable |  | -33.51 | 85 | Metabolite_Detected |  | 
CC/C(=C(\c1ccccc1)c1ccc(N)cc1)c1ccccc1 |  | 28.2 | > 30 |  |  |  |  |  |  |  |  |  |  | Active | Active

Second part, led by results:

GI50 [3] [µM] | GI50 [4] [µM] | GI50 [5] [µM] | Drug metabolism [6] | Activity_index [7] | Activity [8] [nm] | metabolised [9] [%] | Stability [10] | Stability [11] | Drug metabolism [12] | Activity [13] [mV] | metabolised [14] [%] | Drug metabolism [15] | SMILES | Drug uptake [1] | Drug uptake [2]
> 30 | 25.6 | > 30 |  |  |  |  |  |  |  |  |  |  | CC/C(=C(\c1ccccc1)c1ccc(NC(=O)CCCCCCCCC(=O)O)cc1)c1ccccc1 |  | Active
> 30 | > 30 | > 30 |  |  |  |  |  |  |  |  |  |  | CC/C(=C(\c1ccccc1)c1ccc(NC(=O)CCCSSCCCC(=O)O)cc1)c1ccccc1 |  | 
